Values after ≈ are worked out from the molar mass of the structure shown. Active and inactive are the calls of the source. The rule behind the calls is not given here.
Legend:
[1] = Hemolytic activity in human RBC at 100 ug/ml after 1 hr; settings: erythrocyte
[2] = test system: Trichophyton mentagrophytes; test: Antifungal activity against Trichophyton mentagrophytes after 16 hrs by microtiter broth dilution method; type: functional
Escherichia coli = test: Antibacterial activity against Escherichia coli ATCC 9637 after 16 hrs by microtiter broth dilution method; type: functional; settings: W
Candida albicans = test: Antifungal activity against Candida albicans after 16 hrs by microtiter broth dilution method; type: functional
Staphylococcus aureus [3] = test: Antibacterial activity against methicillin/gentamicin-resistant Staphylococcus aureus ATCC 33592 after 16 hrs by microtiter broth dilution method; type: functional; settings: ATCC 33592, 16 h
Staphylococcus aureus [4] = test: Antibacterial activity against Staphylococcus aureus ATCC 25923 after 16 hrs by microtiter broth dilution method; type: functional; settings: ATCC 25923, 16 h
Pseudomonas aeruginosa = test: Antibacterial activity against Pseudomonas aeruginosa ATCC BAA-427 after 16 hrs by microtiter broth dilution method; type: functional; settings: ATCC BAA-427, 16 h
Staphylococcus aureus [5] = test: Antibacterial activity against methicillin-resistant Staphylococcus aureus ATCC 700699 after 16 hrs by microtiter broth dilution method; type: functional; settings: ATCC 700699, 16 h
Aspergillus fumigatus = test: Antifungal activity against Aspergillus fumigatus after 16 hrs by microtiter broth dilution method; type: functional
Candida parapsilosis = test: Antifungal activity against Candida parapsilosis ATCC 22019 after 16 hrs by microtiter broth dilution method; type: functional; settings: Lodderomyces parapsilosis, ATCC 22019, 16 h
Sporothrix schenckii = test: Antifungal activity against Sporothrix schenckii after 16 hrs by microtiter broth dilution method; type: functional
Klebsiella pneumoniae = test: Antibacterial activity against Klebsiella pneumoniae ATCC 27736 after 16 hrs by microtiter broth dilution method; type: functional; settings: ATCC 27736, 16 h
Staphylococcus aureus [6] = test: Antibacterial activity against […] Staphylococcus aureus ATCC 29213 after 16 hrs by microtiter broth dilution method; type: functional; settings: ATCC 29213, 16 h
Cryptococcus neoformans = test: Antifungal activity against Cryptococcus neoformans after 16 hrs by microtiter broth dilution method; type: functional
Staphylococcus aureus [7] = test: Antibacterial activity against […] Staphylococcus aureus ATCC 29213 assessed as reduction in log10CFU at 1x MIC and 10x MIC measured at 24 hrs relative to control; type: functional
How it was run: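 Aliquots were taken at regular time points and plated for CFU counts. Reduction in log10 CFU was taken against a no-drug control.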

L929 [8] = test: Cytotoxicity against mouse L929 cells assessed as cell viability at <= MIC by MTT assay; type: cell-based
How it was run: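 Mouse fibroblast L929 cells were exposed to the compound. Viability was read by MTT conversion to blue formazan, measured at 550 nm.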

L929 [9] = test: Cytotoxicity against mouse L929 cells assessed as induction of morphological changes at 1 x MIC after 24 hrs by Giemsa staining-based phase contrast microscopic analysis; type: cell-based; settings: l929, 24 h
How it was run: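 L929 fibroblasts were incubated with the compound for 24 h, then Giemsa-stained. Morphology was compared with untreated control cells under phase contrast microscopy for appearance, transparency and attachment to the well surface.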

## CCOC(=O)c1csc(/N=C/c2cc(/C=C/C(=O)c3ccc(OC)cc3)cc(C(C)C)c2O)n1
[1]
  Activity: Non-toxic
[2]
  MIC: > 104 µM
Escherichia coli
  MIC: > 104 µM
Candida albicans
  MIC: > 104 µM
Staphylococcus aureus [3]
  MIC: 26.1 µM (≈ 12.5 µg/mL)
Staphylococcus aureus [4]
  MIC: 26.1 µM (≈ 12.5 µg/mL)
Pseudomonas aeruginosa
  MIC: > 104 µM
Staphylococcus aureus [5]
  MIC: 26.1 µM (≈ 12.5 µg/mL)
Aspergillus fumigatus
  MIC: > 104 µM
Candida parapsilosis
  MIC: > 104 µM
Sporothrix schenckii
  MIC: > 104 µM
Klebsiella pneumoniae
  MIC: > 104 µM
Staphylococcus aureus [6]
  MIC: 26.1 µM (≈ 12.5 µg/mL)
Cryptococcus neoformans
  MIC: > 104 µM

## C[C@H]1COc2c(N3CCN(C)CC3)c(F)cc3c(=O)c(C(=O)O)cn1c23
Staphylococcus aureus [7]
  Activity: Active

## OC(Cn1cncn1)(Cn1cncn1)c1ccc(F)cc1F [FLUCONAZOLE]
[2]
  MIC: 22.1 µM (≈ 6.77 µg/mL)
Escherichia coli
  MIC: > 34.5 µM
Candida albicans
  MIC: 0.7 µM (≈ 0.214 µg/mL)
Staphylococcus aureus [3]
  MIC: > 34.5 µM
Staphylococcus aureus [4]
  MIC: > 34.5 µM
Pseudomonas aeruginosa
  MIC: > 34.5 µM
Staphylococcus aureus [5]
  MIC: > 34.5 µM
Aspergillus fumigatus
  MIC: 22.1 µM (≈ 6.77 µg/mL)
Candida parapsilosis
  MIC: 1.4 µM (≈ 0.429 µg/mL)
Sporothrix schenckii
  MIC: 1.4 µM (≈ 0.429 µg/mL)
Klebsiella pneumoniae
  MIC: > 34.5 µM
Staphylococcus aureus [6]
  MIC: > 34.5 µM
Cryptococcus neoformans
  MIC: 1.4 µM (≈ 0.429 µg/mL)

## CCOC(=O)c1csc(/N=C/c2cc(/C=C/C(=O)c3ccc(C)cc3)cc(C(C)C)c2O)n1
[1]
  Activity: Non-toxic
[2]
  MIC: > 108 µM
Escherichia coli
  MIC: > 108 µM
Candida albicans
  MIC: > 108 µM
Staphylococcus aureus [3]
  MIC: 13.5 µM (≈ 6.24 µg/mL)
Staphylococcus aureus [4]
  MIC: 27 µM (≈ 12.5 µg/mL)
Pseudomonas aeruginosa
  MIC: > 108 µM
Staphylococcus aureus [5]
  MIC: 13.5 µM (≈ 6.24 µg/mL)
Aspergillus fumigatus
  MIC: > 108 µM
Candida parapsilosis
  MIC: > 108 µM
Sporothrix schenckii
  MIC: > 108 µM
Klebsiella pneumoniae
  MIC: > 108 µM
Staphylococcus aureus [6]
  MIC: 13.5 µM (≈ 6.24 µg/mL)
Cryptococcus neoformans
  MIC: > 108 µM

## C[C@@H]1[C@H](O)[C@@H](C)/C=C/C=C/C=C/C=C/C=C/C=C/C=C/[C@H](O[C@@H]2O[C@H](C)[C@@H](O)[C@H](N)[C@@H]2O)C[C@@H]2O[C@](O)(C[C@@H](O)C[C@@H](O)[C@H](O)CC[C@@H](O)C[C@@H](O)CC(=O)O[C@H]1C)C[C@H](O)[C@H]2C(=O)O [AMPHOTERICIN B]
[2]
  MIC: 0.3 µM (≈ 0.277 µg/mL)
Escherichia coli
  MIC: > 54.1 µM
Staphylococcus aureus [3]
  MIC: > 54.1 µM
Staphylococcus aureus [4]
  MIC: > 54.1 µM
Pseudomonas aeruginosa
  MIC: > 54.1 µM
Staphylococcus aureus [5]
  MIC: > 54.1 µM
Aspergillus fumigatus
  MIC: 0.5 µM (≈ 0.462 µg/mL)
Sporothrix schenckii
  MIC: 0.3 µM (≈ 0.277 µg/mL)
Klebsiella pneumoniae
  MIC: > 54.1 µM
Staphylococcus aureus [6]
  MIC: > 54.1 µM
Cryptococcus neoformans
  MIC: 0.1 µM (≈ 0.0924 µg/mL)

## CCOC(=O)c1csc(/N=C/c2cc(/C=C/C(=O)c3ccc(C)cc3)cc(C(C)(C)C)c2O)n1
[1]
  Activity: Non-toxic
[2]
  MIC: > 105 µM
Escherichia coli
  MIC: > 105 µM
Candida albicans
  MIC: > 105 µM
L929 [8]
  Activity: Non-toxic
Staphylococcus aureus [3]
  MIC: 3.3 µM (≈ 1.57 µg/mL)
Staphylococcus aureus [4]
  MIC: 6.5 µM (≈ 3.1 µg/mL)
Pseudomonas aeruginosa
  MIC: > 105 µM
Staphylococcus aureus [5]
  MIC: 13.1 µM (≈ 6.24 µg/mL)
L929 [9]
  Activity: Non-toxic
Aspergillus fumigatus
  MIC: > 105 µM
Candida parapsilosis
  MIC: > 105 µM
Sporothrix schenckii
  MIC: > 105 µM
Klebsiella pneumoniae
  MIC: > 105 µM
Staphylococcus aureus [6]
  MIC: 6.5 µM (≈ 3.1 µg/mL)
Cryptococcus neoformans
  MIC: > 105 µM

## CCOC(=O)c1csc(/N=C/c2cc(/C=C/C(=O)c3ccco3)cc(C(C)(C)C)c2O)n1
[1]
  Activity: Non-toxic
[2]
  MIC: > 110 µM
Escherichia coli
  MIC: > 110 µM
Candida albicans
  MIC: > 110 µM
Staphylococcus aureus [3]
  MIC: 13.8 µM (≈ 6.24 µg/mL)
Staphylococcus aureus [4]
  MIC: 13.8 µM (≈ 6.24 µg/mL)
Pseudomonas aeruginosa
  MIC: > 110 µM
Staphylococcus aureus [5]
  MIC: 13.8 µM (≈ 6.24 µg/mL)
Aspergillus fumigatus
  MIC: > 110 µM
Candida parapsilosis
  MIC: > 110 µM
Sporothrix schenckii
  MIC: > 110 µM
Klebsiella pneumoniae
  MIC: > 110 µM
Staphylococcus aureus [6]
  MIC: 13.8 µM (≈ 6.24 µg/mL)
Cryptococcus neoformans
  MIC: > 110 µM

## COc1ccc(C(=O)/C=C/c2cc(/C=N/c3nc(-c4ccc(OC)cc4)cs3)c(O)c(C(C)(C)C)c2)cc1
[1]
  Activity: Non-toxic
[2]
  MIC: > 94.9 µM
Escherichia coli
  MIC: > 94.9 µM
Candida albicans
  MIC: > 94.9 µM
Staphylococcus aureus [3]
  MIC: 3 µM (≈ 1.58 µg/mL)
Staphylococcus aureus [4]
  MIC: 11.9 µM (≈ 6.27 µg/mL)
Pseudomonas aeruginosa
  MIC: > 94.9 µM
Staphylococcus aureus [5]
  MIC: 11.9 µM (≈ 6.27 µg/mL)
Aspergillus fumigatus
  MIC: > 94.9 µM
Candida parapsilosis
  MIC: > 94.9 µM
Sporothrix schenckii
  MIC: > 94.9 µM
Klebsiella pneumoniae
  MIC: > 94.9 µM
Staphylococcus aureus [6]
  MIC: 11.9 µM (≈ 6.27 µg/mL)
Cryptococcus neoformans
  MIC: > 94.9 µM

## COc1ccc(C(=O)/C=C/c2cc(/C=N/c3nc(-c4ccc(OC)c(OC)c4)cs3)c(O)c(C(C)(C)C)c2)cc1
[1]
  Activity: Non-toxic
[2]
  MIC: > 89.8 µM
Escherichia coli
  MIC: > 89.8 µM
Candida albicans
  MIC: > 89.8 µM
Staphylococcus aureus [3]
  MIC: 5.6 µM (≈ 3.12 µg/mL)
Staphylococcus aureus [4]
  MIC: 11.2 µM (≈ 6.23 µg/mL)
Pseudomonas aeruginosa
  MIC: > 89.8 µM
Staphylococcus aureus [5]
  MIC: 11.2 µM (≈ 6.23 µg/mL)
Aspergillus fumigatus
  MIC: > 89.8 µM
Candida parapsilosis
  MIC: > 89.8 µM
Sporothrix schenckii
  MIC: > 89.8 µM
Klebsiella pneumoniae
  MIC: > 89.8 µM
Staphylococcus aureus [6]
  MIC: 11.2 µM (≈ 6.23 µg/mL)
Cryptococcus neoformans
  MIC: > 89.8 µM
